Calls of active or inactive are those of the source. The rule behind the calls is not given here.
Test system: HL-60
Assay: Induction of apoptosis in human HL60 cells using DEVD-pNA as substrate assessed as caspase-3/7 activation at 3 uM after 24 hrs relative to control
Type: functional
Details: not given
In short: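 HL-60 cells treated with 3 μM diterpene for 24 h. Lysates were assayed for cleavage of chromogenic tetrapeptide substrates DEVD-pNA (caspase-3/7), IETD-pNA (caspase-8) and LEHD-pNA (caspase-9). Activity is expressed as n-fold over untreated control. Mean ± SE of three independent experiments, each in triplicate.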

Row | SMILES | fold change (FC)
1 | CC(=O)O[C@H]1C2=C(C(=O)C(OC(=O)c3ccc(Cl)cc3)=C(C(C)C)C2=O)[C@@]2(C)CCCC(C)(C)[C@@H]2[C@@H]1O | 2

Test system: HL-60
Assay: Induction of apoptosis in human HL60 cells after 24 hrs by flow cytometry in presence of caspase-9 inhibitor Z-LEHD-FMK
Type: functional, cell-based
Details: not given
In short: (§1)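 HL-60 cells pretreated 1 h with caspase inhibitor, then given diterpene for 24 h; hypodiploid cells counted by flow cytometry; mean ± SE of three independent experiments in triplicate.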

Row | SMILES | Activity
2 | CC(=O)O[C@H]1C2=C(C(=O)C(OC(=O)c3ccc(Cl)cc3)=C(C(C)C)C2=O)[C@@]2(C)CCCC(C)(C)[C@@H]2[C@@H]1O | Active

Test system: HL-60
Assay: Induction of apoptosis in human HL60 cells assessed as nuclear chromatin fragmentation after 6 hrs by Hoechst 33258 staining-based fluorescence microscopy
Type: functional, cell-based
Details: not given

Row | SMILES | Activity
3 | CC(=O)O[C@H]1C2=C(C(=O)C(OC(=O)c3ccc(Cl)cc3)=C(C(C)C)C2=O)[C@@]2(C)CCCC(C)(C)[C@@H]2[C@@H]1O | Active

Test system: HL-60
Assay: Induction of apoptosis in human HL60 cells at 3 uM after 24 hrs by flow cytometry in presence of Z-VAD-FMK
Type: functional, cell-based
Details: not given
In short: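 HL-60 cells pretreated with pancaspase inhibitor Z-VAD-FMK (100 μM), then given diterpene (3 μM) for 24 h. Hypodiploid (sub-G1) apoptotic cells were counted by flow cytometry. Mean ± SE of three independent experiments, each in triplicate.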

Row | SMILES | Activity
4 | CC(=O)O[C@H]1C2=C(C(=O)C(OC(=O)c3ccc(Cl)cc3)=C(C(C)C)C2=O)[C@@]2(C)CCCC(C)(C)[C@@H]2[C@@H]1O | Active

Test system: HL-60
Assay: Cytotoxicity against human HL60 cells after 72 hrs by MTT assay
Type: functional, cell-based
Details: HL-60, 72 h
In short: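 MTT assay: 1 × 10^4 exponentially growing cells per well incubated 72 h over a range of compound concentrations; MTT 0.5 mg/mL for 4 h at 37 °C, then 10% SDS in 0.05 M HCl overnight at room temperature in the dark; absorbance at 570 nm. Leukemia and SK-MEL-1 lines grown in RPMI 1640, MCF-7 in DMEM, both with 10% heat-inactivated FBS. IC50 given as mean ± SEM of 3–5 independent experiments, each in triplicate.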

Row | SMILES | IC50
5 | CC(=O)O[C@H]1C2=C(C(=O)C(OC(=O)c3ccc(Cl)cc3)=C(C(C)C)C2=O)[C@@]2(C)CCCC(C)(C)[C@@H]2[C@@H]1O | 2400 nM

Test system: HL-60
Assay: Induction of apoptosis in human HL60 cells assessed as procaspase-3 cleavage at 3 uM after 24 hrs by immunoblotting analysis
Type: functional, cell-based
Details: not given
In short: (§2)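 HL-60 cells treated 24 h with 3 μM; immunoblots of lysates probed with antibodies that recognize both pro-caspases and cleaved caspases, and for PARP.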

Row | SMILES | Activity
6 | CC(=O)O[C@H]1C2=C(C(=O)C(OC(=O)c3ccc(Cl)cc3)=C(C(C)C)C2=O)[C@@]2(C)CCCC(C)(C)[C@@H]2[C@@H]1O | Active

Test system: HL-60
Assay: Induction of apoptosis in human HL60 cells assessed as reduction in mitochondrial membrane potential at 3 uM after 24 hrs by JC-1 staining-based flow cytometry in presence of bongkrekic acid
Type: functional, cell-based
Details: not given
In short: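 HL-60 cells exposed to 3 μM diterpene for 24 h alongside permeability transition pore inhibitors cyclosporin A (25 μM, 24 h) or bongkrekic acid (25−50 μM, 24 h). Apoptosis was scored by flow cytometry. Mitochondrial membrane potential was read by JC-1 fluorescence on flow cytometry.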

Row | SMILES | Activity
7 | CC(=O)O[C@H]1C2=C(C(=O)C(OC(=O)c3ccc(Cl)cc3)=C(C(C)C)C2=O)[C@@]2(C)CCCC(C)(C)[C@@H]2[C@@H]1O | Active

Test system: HL-60
Assay: Cytotoxicity against human HL60 cells overexpressing neomycin-resistant gene after 72 hrs by MTT assay
Type: functional, cell-based
Details: not given

Row | SMILES | Activity
8 | CC(=O)O[C@H]1C2=C(C(=O)C(OC(=O)c3ccc(Cl)cc3)=C(C(C)C)C2=O)[C@@]2(C)CCCC(C)(C)[C@@H]2[C@@H]1O | Active

Test system: HL-60
Assay: Induction of apoptosis in human HL60 cells assessed as early apoptotic cells at 3 uM after 24 hrs by AnnexinV-FITC/propidium iodide staining-based flow cytometry (reference value: 1.6%)
Type: functional
Details: not given
In short: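 HL-60 cells given 3 μM for 24 h, stained with annexin V-FITC and propidium iodide, and analysed by flow cytometry; annexin+/PI− cells scored as early apoptotic and double-positive cells as late; three separate experiments.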

Row | SMILES | Activity
9 | CC(=O)O[C@H]1C2=C(C(=O)C(OC(=O)c3ccc(Cl)cc3)=C(C(C)C)C2=O)[C@@]2(C)CCCC(C)(C)[C@@H]2[C@@H]1O | 28.8%

Test system: HL-60
Assay: Induction of apoptosis in human HL60 cells assessed as PARP cleavage at 3 uM after 24 hrs by immunoblotting analysis
Type: functional, cell-based
Details: not given
In short: as §2

Row | SMILES | Activity
10 | CC(=O)O[C@H]1C2=C(C(=O)C(OC(=O)c3ccc(Cl)cc3)=C(C(C)C)C2=O)[C@@]2(C)CCCC(C)(C)[C@@H]2[C@@H]1O | Active

Test system: HL-60
Assay: Cell cycle arrest in human HL60 cells assessed as accumulation at Sub-G1 phase at 3 uM after 24 hrs by […]propidium iodide staining-based flow cytometry (reference value: 4%)
Type: functional
Details: not given

Row | SMILES | Activity
11 | CC(=O)O[C@H]1C2=C(C(=O)C(OC(=O)c3ccc(Cl)cc3)=C(C(C)C)C2=O)[C@@]2(C)CCCC(C)(C)[C@@H]2[C@@H]1O | 32%

Test system: PBMC
Assay: Cytotoxicity against human PBMC cells up to 3 uM after 24 hrs by MTT assay
Type: cell-based
Details: not given
In short: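 PBMC from heparinized blood of healthy volunteers, isolated on Ficoll-Paque, cultured in parallel with HL-60 cells for 24 h at the stated concentrations; viability measured by MTT; Student's t-test versus untreated control.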

Row | SMILES | Activity
12 | CC(=O)O[C@H]1C2=C(C(=O)C(OC(=O)c3ccc(Cl)cc3)=C(C(C)C)C2=O)[C@@]2(C)CCCC(C)(C)[C@@H]2[C@@H]1O | Non-toxic

Test system: HL-60
Assay: Induction of apoptosis in human HL60 cells assessed as hypodiploid cells at 3 uM after 24 hrs by flow cytometry (reference value: 4.4 +/- 0.8%)
Type: functional
Details: not given

Row | SMILES | Activity
13 | CC(=O)O[C@H]1C2=C(C(=O)C(OC(=O)c3ccc(Cl)cc3)=C(C(C)C)C2=O)[C@@]2(C)CCCC(C)(C)[C@@H]2[C@@H]1O | 40.4%

Test system: HL-60
Assay: Induction of apoptosis in human HL60 cells assessed as hypodiploid cells after 24 hrs by flow cytometry in presence of caspase-8 inhibitor Z-IETD-FMK
Type: functional, cell-based
Details: not given
In short: as §1

Row | SMILES | Activity
14 | CC(=O)O[C@H]1C2=C(C(=O)C(OC(=O)c3ccc(Cl)cc3)=C(C(C)C)C2=O)[C@@]2(C)CCCC(C)(C)[C@@H]2[C@@H]1O | Active

Test system: HL-60
Assay: Induction of apoptosis in human HL60 cells assessed as procaspase-8 cleavage at 3 uM after 24 hrs by immunoblotting analysis
Type: functional, cell-based
Details: not given
In short: as §2

Row | SMILES | Activity
15 | CC(=O)O[C@H]1C2=C(C(=O)C(OC(=O)c3ccc(Cl)cc3)=C(C(C)C)C2=O)[C@@]2(C)CCCC(C)(C)[C@@H]2[C@@H]1O | Active
